# Compound activity as filed in PubChem BioAssay.
# T cruzi repl – T. cruzi replication inhibition; T. cruzi beta-gal in NIH3T3, luminescence, 90 h; inhibition, % (no concentration beside the values); 300,000 tested, 1.4% active;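 active means mean inhibition across valid replicates above about 55%, limit read from the data; inconclusive means mean below that limit but half or more replicates reach it; inactive means mean below it, under half of replicates reach it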;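 further: signal also drops with host cell toxicity which is not excluded here; higher percent means less beta-gal luminescence so fewer parasites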
#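 Read-out: Parasite load inhibition, % | Test system: Mouse NIH/3T3 fibroblasts infected with β-gal-expressing T. cruzi Tulahuen C4 | Amount: 5,000 cells/well | Medium: DMEM, 2% fetal bovine serum | Signal: GalScreen β-gal luminescence, detergent lysis, 60 min | Timing: 3 h attach, ≥90 h co-culture | Also added: Tulahuen C4 trypomastigotes, 5000/well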
# Hsp70 act – Hsp70 transcriptional activation, primary screen; activation, % at 10 µM; HeLa Hsp70 promoter luciferase reporter, luminescence; scaled: vehicle 0, proteasome-inhibitor control 100%; 200,000 tested, 0.04% active;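 active means activation above the mean across all tested compounds plus 3 SD, cutoff set per campaign, cut at about 5.5% in these data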
# HSF1 inhib – HSF1 inhibition. NIH3T3-HGL HSE-luciferase, MG132-induced, luminescence 8 h; hits give low values. activity change, negative = inhibition, % at 7.5 µM (by protocol). 300,000 tested, 0.77% active. AID 2098;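 active means more than half of replicate wells show activity change below -50%, luminescence cut by over half; inconclusive means some wells, but at most half, below -50%; inactive means no replicate well below -50%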;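 further: luciferase reports HSF-1 transcriptional activity via heat shock element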
# Lmaj promast – inhibitors of Leishmania major promastigote growth. Leishmania major promastigotes, resazurin fluorescence viability. inhibition, % at 10 µM. 200,000 tested, 9% active. AID 1063; in the data active means inhibition above about 50%;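 further: promastigotes grown with compound for 44 hours at 28 °C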
# HSF-1 act – increases HSF-1 driven luciferase reporter signal. NIH3T3-HGL HSF-1 luciferase reporter, MG132, 8 h; 100% = twice DMSO control signal. activation, % at 9 µM. 300,000 tested, 1.7% active;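 active means mean replicate activation of at least 50% with a set share of replicates each reaching 50%; inconclusive means only one of those two conditions met; inactive means mean below 50% and too few replicates reaching it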
# A number is an active result; - = inactive; ? = inconclusive; . = no result given. This excerpt belongs to a sample that is enriched for hits.
SMILES,T cruzi repl,Hsp70 act,HSF1 inhib,Lmaj promast,HSF-1 act
CC(C)C(=O)Nc1ccccc1C(=O)N/N=C/c1ccc([N+](=O)[O-])cc1,-,-,-,52.1,-
COc1ccccc1N1CCN(c2nc3ccccn3c(=O)c2C=O)CC1,-,-,-,-,-
Cc1ccc(C(=O)N/C(=C\c2ccc(C(C)C)cc2)C(=O)NCCCN2CCOCC2)cc1,-,-,-,67,-
Fc1ccc(CNC(=S)Nc2ccc(OC(F)F)cc2)cc1,-,-,.,62.8,.
C=CCNC(=S)NNC(=O)Cn1c(-c2ccccc2)cc(=O)n2ncnc12,-,.,-,.,-
Clc1ccc(Nc2ccc(Cl)nn2)cc1,-,.,-54.5,.,-
Cc1cccc(NC(=O)c2sc3nc4c(c(-c5cccs5)c3c2N)CN(C)CC4)c1,-,-,-,55.6,-
O=c1ccc2ccccc2n1Cc1cccc(F)c1,-,.,-,.,-
CCOC(=O)NC(Nc1ccc(OC)cc1)(C(F)(F)F)C(F)(F)F,-,-,-,-,-
CCOC(=O)N1CCN(CC(O)COc2ccccc2C(C)C)CC1 (configuration not stated),.,-,.,70,.
O=C(NC1CCN(S(=O)(=O)c2ccc(F)cc2)CC1)c1cccnc1,-,.,-,.,-
N#Cc1nc(-c2ccco2)oc1NCc1cccnc1,-,-,-,-,-
COc1ccccc1NC(=O)COC(=O)COc1cccc2c1OC(C)(C)C2,-,.,-,.,-
CN(Cc1ccccc1)c1nc2c(c(=O)[nH]c(=O)n2C)n1Cc1ccccc1Cl,-,-,-,70,78
O=C(NC(=S)NCCN1CCOCC1)c1ccc(F)cc1,-,-,-,-,-
Cc1ccc2nc(-c3ccccc3)c(CC(=O)O)c(C(=O)O)c2c1,-,-,-,-,-
OC(CN1CCN(c2ccccn2)CC1)Cn1c2ccccc2c2ccccc21 (configuration not stated),-,-,-,99.7,-
CC1=CC(C)(C)N2C(=O)C3(SCC(=O)N3c3ccc(F)cc3)c3cc(C)cc1c32 (configuration not stated),-,-,-,92,-
CCc1ccc(-c2nc(CN3CCC(C(=O)NCCN(CC)c4ccccc4)CC3)c(C)o2)cc1,-,-,-,65,-
Cc1cccc(C(C)C)c1NC(=O)COC(=O)c1cccc(S(=O)(=O)N2CCc3ccccc3C2)c1,-,-,-,-,55.9
NS(=O)(=O)c1cnccc1Nc1cccc(F)c1,-,.,-,.,-
COc1ccc(-c2nn(-c3ccccc3)cc2/C=C/C(=O)N2CCN(c3ccccn3)CC2)cc1,55.5,-,-,-,-
Cc1ccc(NC(=O)c2ccccc2)s1,-,-,-,69,-
Cc1c(/C=N/NC(=O)c2ccc(O)cc2)c2ccccn2c1C(=O)c1ccc(F)cc1,-,-,-,91.6,-
COc1ccccc1CCCNC(=O)C1CCC(=O)N(CCc2cccc(F)c2)C1 (configuration not stated),-,.,-,.,-
SMILES,T cruzi repl,Hsp70 act,HSF1 inhib,Lmaj promast,HSF-1 act
Cc1ccc(CN2CCN(C(=O)CC(C)C)CC2)cc1,-,.,-,.,-
COc1ccc(-n2nc(C(=O)NCC(=O)N3CCN(c4ccccc4F)CC3)c3ccccc3c2=O)cc1OC,-,.,-,.,-
Cc1ccc(NC(=O)C(Cc2ccccc2)NC(=O)OCc2ccccc2)cc1C (configuration not stated),-,-,-,-,-
COCc1cc(CN2CCN(C)CC2)c(O)c2ncccc12,-,-,-,100.4,-
CSCCC(NS(=O)(=O)c1ccc2ccccc2c1)C(=O)OCC(=O)c1ccc(C(C)C)cc1 (configuration not stated),-,-,-,87,-
CCN(CC)C(=O)CN(c1ccc(Cl)cc1)S(=O)(=O)c1ccccc1,-,-,-,89.6,-
Cc1cc(N2CCCC2)nc2ccc(NC(=S)NC(C)C)cc12,-,-,-,99.4,-
COc1cccc(NC(=O)N(CCCN2CCOCC2)C(C)c2cc3ccccc3o2)c1 (configuration not stated),-,-,-,99,-
CC(=O)c1ccccc1NC(=O)Cn1c(=O)cnc2ccccc21,-,-,-,58.5,-
Cn1c(=O)[nH]c(=O)c2c1nc([N+](=O)[O-])n2Cc1ccccc1,-,.,-,.,155
Cc1ccc(NS(=O)(=O)c2cccc(C(=O)N3CCCCCC3)c2)cc1,-,.,-,.,-
S=C(Nc1ccc2c(c1)OCO2)NC1CCN(Cc2ccccc2)CC1,-,-,-,97,-
CC1CCCC(C)N1CC(O)COC1CCC(C(C)(C)C)CC1 (configuration not stated),-,.,-,.,-
Cc1csc(CNC(=O)c2ccc(OC3CCN(CCc4ccccc4)CC3)cc2)n1,-,.,-,.,-
